ChEMBL document CHEMBL4732273, “In Silico Targeting of the Long Noncoding RNA MALAT1” (ACS Med Chem Lett, 2021)
Active and inactive are the calls of the source. The rule behind the calls is not given here.

Columns and labels:
tRNA = assay: Binding affinity to biotinylated-tRNA (unknown origin) at 200 uM measured after 120 secs by Surface plasmon resonance analysis; assay type: nucleic-acid assay; conditions: time 120.0 sec
Procedure, shortened: (§1)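 The RNA was 3′-biotinylated by ligating pCp-biotin with T4 RNA ligase 1 after dephosphorylation, then immobilized on the SPR chip at 300 RU. Compounds were injected as 50 μL at 200 μM at a 20 μL/min flow rate, followed by 60 s of dissociation. Biotinylated tRNA was immobilized and run the same way as the negative-control surface.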

[1] = Binding affinity to biotinylated-MALAT1 RNA (unknown origin) at 200 uM measured after 140 secs by Surface plasmon resonance analysis; conditions: time 140.0 sec; procedure, shortened: as §1
[2] = Binding affinity to biotinylated-MALAT1 RNA (unknown origin) by Surface plasmon resonance analysis
Procedure, shortened: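 Surface plasmon resonance on MALAT1 RNA that was 3′-biotinylated by pCp-biotin ligation with T4 RNA ligase 1 and immobilized at 300 RU. Compound was flowed at 20 μL/min with 60 s of dissociation. A biotinylated tRNA surface served as the negative control. The dissociation constant was derived from the SPR sensorgram analysis.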

Row | Compound | Activity (tRNA) | Activity [1] | Kd [2]
1 | COc1ncccc1CN1CCN(c2ccc(C(N)=O)cc2)CC1 | Active | Active | –
2 | c1ccc2sc(C3CCCN(Cc4cc5n(n4)CCCNC5)C3)nc2c1 (stereo unspecified) | inactive | Active | –
3 | CN1CCC(O)(Cn2cnc3ccc(F)cc3c2=O)CC1 | inactive | Active | –
4 | Cc1ccc(NC(=O)NCC2CCCN(C3CCN(C)CC3)C2)cc1 (stereo unspecified) | Active | Active | –
5 | NS(=O)(=O)c1ccc(CNC2CCC3(CCNCC3)CC2)cc1 | inactive | Active | 400 µM
6 | CCN1CCCC1CNC(=O)CCC1CCN(Cc2cc3ccccc3s2)CC1 (stereo unspecified) | Active | Active | –
7 | NCC1Cc2cccc(-c3cc4c(cc3C(N)=O)OCO4)c2O1 (stereo unspecified) | Active | Active | –
8 | O=C(c1cc(=O)[nH]c2cc(F)ccc12)N1CCCC(N2CCCC2)C1 (stereo unspecified) | – | Active | –
